Calls of active or inactive are those of the source. The calls are words filed in the database; no cut-off is given here.

This note sets out measurements from ChEMBL document CHEMBL4118021, “Studies of TAK1-centered polypharmacology with novel covalent TAK1 inhibitors” (Bioorg Med Chem, 2017).

For assay [1], the target named is Glutamate--cysteine ligase regulatory subunit (Homo sapiens) (UniProt P48507). Nature of the assay: Binding affinity to GCLM in human NCI-H358 cells at 1 uM by mass spectrometry based pull down assay. The format is cell-based.
Chain of Glutamate--cysteine ligase regulatory subunit (Homo sapiens) (P48507 whole entry): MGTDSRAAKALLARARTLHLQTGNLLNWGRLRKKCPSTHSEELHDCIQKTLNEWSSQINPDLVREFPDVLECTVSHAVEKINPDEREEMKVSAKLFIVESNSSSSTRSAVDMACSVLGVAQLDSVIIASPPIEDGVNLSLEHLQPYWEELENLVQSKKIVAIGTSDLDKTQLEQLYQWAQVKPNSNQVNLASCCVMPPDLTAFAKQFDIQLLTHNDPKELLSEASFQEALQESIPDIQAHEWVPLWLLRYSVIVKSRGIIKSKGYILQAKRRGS
The target in assay [2] is ATP-dependent RNA helicase DDX3X (Homo sapiens) (UniProt O00571). Nature of the assay: Binding affinity to DDX3X in human NCI-H358 cells at 1 uM by mass spectrometry based pull down assay. The format is cell-based.
Assay [3] deals with Peroxiredoxin-4 (Homo sapiens) (UniProt Q13162). Nature of the assay: Binding affinity to PRDX4 in human NCI-H358 cells at 1 uM by mass spectrometry based pull down assay. The format is cell-based.
Chain of Peroxiredoxin-4 (Homo sapiens) (Q13162 whole entry): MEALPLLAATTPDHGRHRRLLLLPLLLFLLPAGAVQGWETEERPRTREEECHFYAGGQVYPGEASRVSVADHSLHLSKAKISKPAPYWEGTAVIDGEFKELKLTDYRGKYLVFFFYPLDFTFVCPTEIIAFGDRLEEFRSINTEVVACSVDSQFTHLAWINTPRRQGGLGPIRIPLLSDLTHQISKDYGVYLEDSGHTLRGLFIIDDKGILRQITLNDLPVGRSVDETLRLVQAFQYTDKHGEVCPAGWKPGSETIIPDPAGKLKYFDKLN
The target of assay [4] is Opioid growth factor receptor (Homo sapiens) (UniProt Q9NZT2). The assay is described as follows: Binding affinity to OGFR in human NCI-H23 cells at 1 uM by mass spectrometry based pull down assay. The format is cell-based.
Chain of Opioid growth factor receptor (Homo sapiens) (Q9NZT2 whole entry): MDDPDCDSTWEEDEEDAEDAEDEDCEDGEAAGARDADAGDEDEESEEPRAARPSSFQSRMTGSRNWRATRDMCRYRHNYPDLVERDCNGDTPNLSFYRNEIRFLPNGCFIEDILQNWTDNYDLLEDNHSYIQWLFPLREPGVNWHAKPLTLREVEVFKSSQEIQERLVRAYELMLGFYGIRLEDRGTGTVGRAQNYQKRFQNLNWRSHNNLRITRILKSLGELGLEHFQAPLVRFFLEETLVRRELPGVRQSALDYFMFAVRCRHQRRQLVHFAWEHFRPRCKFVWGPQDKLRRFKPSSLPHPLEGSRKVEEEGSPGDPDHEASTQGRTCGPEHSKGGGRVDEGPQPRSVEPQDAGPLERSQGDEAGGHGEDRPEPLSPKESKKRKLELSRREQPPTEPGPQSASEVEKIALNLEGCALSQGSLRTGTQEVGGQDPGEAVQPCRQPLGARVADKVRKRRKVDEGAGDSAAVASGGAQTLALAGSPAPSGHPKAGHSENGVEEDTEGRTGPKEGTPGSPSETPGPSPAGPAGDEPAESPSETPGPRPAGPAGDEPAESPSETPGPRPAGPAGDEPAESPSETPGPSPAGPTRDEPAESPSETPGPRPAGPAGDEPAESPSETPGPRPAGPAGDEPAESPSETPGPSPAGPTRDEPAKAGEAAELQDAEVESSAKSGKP
Assay [5] addresses Bifunctional 3'-phosphoadenosine 5'-phosphosulfate synthase 2 (Homo sapiens) (UniProt O95340). Nature of the assay: Binding affinity to PAPSS2 in human NCI-H23 cells at 1 uM by mass spectrometry based pull down assay. The format is cell-based.
Another assay concerns NCI-H23. Nature of the assay: Binding affinity to PSMA7 in human NCI-H23 cells at 1 uM by mass spectrometry based pull down assay. The format is cell-based.
For assay [6], the target named is AP-2 complex subunit alpha-1 (Homo sapiens) (UniProt O95782). Nature of the assay: Binding affinity to AP2A1 in human NCI-H358 cells at 1 uM by mass spectrometry based pull down assay. The format is cell-based.
The target of assay [7] is U5 small nuclear ribonucleoprotein 200 kDa helicase (Homo sapiens) (UniProt O75643). The assay is described as follows: Binding affinity to SNRNP200 in human NCI-H23 cells at 1 uM by mass spectrometry based pull down assay. The format is cell-based.
Chain of U5 small nuclear ribonucleoprotein 200 kDa helicase (Homo sapiens) (O75643 whole entry): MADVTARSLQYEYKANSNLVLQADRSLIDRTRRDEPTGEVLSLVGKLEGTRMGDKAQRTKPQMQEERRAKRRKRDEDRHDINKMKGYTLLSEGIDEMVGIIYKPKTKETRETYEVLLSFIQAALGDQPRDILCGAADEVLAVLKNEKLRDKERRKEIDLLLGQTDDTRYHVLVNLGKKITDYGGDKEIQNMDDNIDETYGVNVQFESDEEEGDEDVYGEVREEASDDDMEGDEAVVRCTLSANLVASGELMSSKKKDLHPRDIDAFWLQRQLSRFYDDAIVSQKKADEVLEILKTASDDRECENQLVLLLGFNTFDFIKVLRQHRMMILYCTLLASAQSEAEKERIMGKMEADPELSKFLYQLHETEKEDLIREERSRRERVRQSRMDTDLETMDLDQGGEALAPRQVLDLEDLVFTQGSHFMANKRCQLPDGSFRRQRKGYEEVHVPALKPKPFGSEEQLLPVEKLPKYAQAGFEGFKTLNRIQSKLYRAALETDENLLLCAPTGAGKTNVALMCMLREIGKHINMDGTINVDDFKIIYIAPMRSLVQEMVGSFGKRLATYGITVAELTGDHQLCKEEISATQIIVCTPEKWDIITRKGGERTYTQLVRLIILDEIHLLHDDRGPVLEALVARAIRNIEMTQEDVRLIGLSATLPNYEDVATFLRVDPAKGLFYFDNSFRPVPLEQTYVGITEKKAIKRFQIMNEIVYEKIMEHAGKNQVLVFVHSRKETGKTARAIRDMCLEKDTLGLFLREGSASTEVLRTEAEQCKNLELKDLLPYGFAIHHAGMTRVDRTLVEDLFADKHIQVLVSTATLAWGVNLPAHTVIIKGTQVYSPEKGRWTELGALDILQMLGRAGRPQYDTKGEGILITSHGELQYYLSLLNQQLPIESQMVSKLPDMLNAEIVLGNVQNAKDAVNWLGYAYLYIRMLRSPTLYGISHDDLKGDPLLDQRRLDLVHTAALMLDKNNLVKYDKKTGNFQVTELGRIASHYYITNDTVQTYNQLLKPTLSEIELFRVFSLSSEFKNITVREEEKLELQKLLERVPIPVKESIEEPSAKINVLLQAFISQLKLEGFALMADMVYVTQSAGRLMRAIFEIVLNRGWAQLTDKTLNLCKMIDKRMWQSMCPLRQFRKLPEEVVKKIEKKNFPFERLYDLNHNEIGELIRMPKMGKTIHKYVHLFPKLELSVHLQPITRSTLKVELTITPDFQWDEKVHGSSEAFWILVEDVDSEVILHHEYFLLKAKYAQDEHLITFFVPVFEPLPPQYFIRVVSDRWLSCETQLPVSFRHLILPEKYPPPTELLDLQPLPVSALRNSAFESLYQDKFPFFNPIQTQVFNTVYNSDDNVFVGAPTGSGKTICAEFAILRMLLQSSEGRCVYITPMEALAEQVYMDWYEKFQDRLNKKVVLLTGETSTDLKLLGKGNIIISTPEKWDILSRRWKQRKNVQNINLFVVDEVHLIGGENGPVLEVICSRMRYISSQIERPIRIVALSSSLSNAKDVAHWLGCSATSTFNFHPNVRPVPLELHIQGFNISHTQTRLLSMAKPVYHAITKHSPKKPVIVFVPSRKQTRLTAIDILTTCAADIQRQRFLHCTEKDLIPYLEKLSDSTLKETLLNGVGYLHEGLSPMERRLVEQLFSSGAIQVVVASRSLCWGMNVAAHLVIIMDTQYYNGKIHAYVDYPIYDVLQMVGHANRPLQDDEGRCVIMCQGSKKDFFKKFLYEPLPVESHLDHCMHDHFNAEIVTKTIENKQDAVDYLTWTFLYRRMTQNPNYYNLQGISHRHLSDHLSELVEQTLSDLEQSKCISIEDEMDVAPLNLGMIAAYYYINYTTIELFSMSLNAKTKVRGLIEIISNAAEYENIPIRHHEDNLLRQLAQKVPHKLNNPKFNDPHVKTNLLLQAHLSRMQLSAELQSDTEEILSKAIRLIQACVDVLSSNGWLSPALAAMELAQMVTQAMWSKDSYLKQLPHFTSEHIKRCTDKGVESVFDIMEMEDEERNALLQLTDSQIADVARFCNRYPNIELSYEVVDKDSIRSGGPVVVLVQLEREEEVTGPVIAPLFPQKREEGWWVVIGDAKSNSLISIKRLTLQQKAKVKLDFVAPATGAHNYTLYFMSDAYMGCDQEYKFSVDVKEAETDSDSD
Assay [8] addresses Thioredoxin (Homo sapiens) (UniProt P10599). Nature of the assay: Binding affinity to TXN in human NCI-H358 cells at 1 uM by mass spectrometry based pull down assay. The format is cell-based.
Assay [9] addresses Src substrate cortactin (Homo sapiens) (UniProt Q14247). The assay is described as follows: Binding affinity to CTTN in human NCI-H358 cells at 1 uM by mass spectrometry based pull down assay. The format is cell-based.
In assay [10] the target is 80S Ribosome (Homo sapiens) (UniProt P08865+P42677+P62753+P15880+P23396+P61247+P62701+P22090+P46782+P62081+P62241+P46781+P46783+P62280+P25398+P62277+P62263+P62841+P62244+P62249+P08708+P62269+P39019+P60866+P63220+P62266+P62847+P62851+P62854+P62979+P62857+P62273+P62861+P39023+P36578+P46777+Q02878+P18124+P62424+P62917+P32969+P27635+P62906+P62913+P30050+P26373+P40429+P50914+P61313+P18621+Q07020+Q02543+P84098+P46778+P35268+P62829+P62750+P83731+P61254+P61353+P46776+P46779+P47914+P62888+P62899+P62910+P49207+P42766+P18077+Q9Y3U8+P83881+P61927+P61513+P63173+P62891+P62945+P05388+P05386). Nature of the assay: Binding affinity to RPL17 in human NCI-H358 cells at 1 uM by mass spectrometry based pull down assay. The format is cell-based.

In assay [11] the target is Amidophosphoribosyltransferase (Homo sapiens) (UniProt Q06203). The assay is described as follows: Binding affinity to PPAT in human NCI-H358 cells at 1 uM by mass spectrometry based pull down assay. The format is cell-based.
Chain of Amidophosphoribosyltransferase (Homo sapiens) (Q06203 whole entry): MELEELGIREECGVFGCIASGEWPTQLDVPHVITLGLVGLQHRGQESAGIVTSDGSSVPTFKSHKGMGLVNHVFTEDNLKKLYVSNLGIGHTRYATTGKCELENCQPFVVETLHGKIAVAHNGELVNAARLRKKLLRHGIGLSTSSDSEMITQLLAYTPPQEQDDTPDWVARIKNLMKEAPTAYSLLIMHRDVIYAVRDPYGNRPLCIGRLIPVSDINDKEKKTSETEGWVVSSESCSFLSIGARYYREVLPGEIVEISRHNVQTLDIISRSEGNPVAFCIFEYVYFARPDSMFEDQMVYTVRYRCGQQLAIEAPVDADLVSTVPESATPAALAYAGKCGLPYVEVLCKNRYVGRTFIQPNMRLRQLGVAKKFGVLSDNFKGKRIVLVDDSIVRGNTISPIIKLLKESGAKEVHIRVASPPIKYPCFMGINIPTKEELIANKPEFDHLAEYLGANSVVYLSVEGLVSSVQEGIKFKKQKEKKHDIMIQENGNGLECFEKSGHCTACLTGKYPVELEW
In assay [12] the target is Eukaryotic translation initiation factor 6 (Homo sapiens) (UniProt P56537). The assay is described as follows: Binding affinity to EIF6 in human NCI-H358 cells at 1 uM by mass spectrometry based pull down assay. The format is cell-based.
Assay [13] deals with Glutamate--cysteine ligase regulatory subunit (Homo sapiens) (UniProt P48507). The assay is described as follows: Binding affinity to GCLM in human NCI-H23 cells at 1 uM by mass spectrometry based pull down assay. The format is cell-based.
Assay [14] addresses 182 kDa tankyrase-1-binding protein (Homo sapiens) (UniProt Q9C0C2). The assay is described as follows: Binding affinity to TNKS1BP1 in human NCI-H358 cells at 1 uM by mass spectrometry based pull down assay. The format is cell-based.
Assay [15] has as its target Dual specificity mitogen-activated protein kinase kinase 2 (Homo sapiens) (UniProt P36507). Nature of the assay: Binding affinity to MAP2K2 in human NCI-H23 cells at 1 uM by mass spectrometry based pull down assay. The format is cell-based.
Assay [16] addresses Protein transport protein Sec23A (Homo sapiens) (UniProt Q15436). The assay is described as follows: Binding affinity to SEC23A in human NCI-H358 cells at 1 uM by mass spectrometry based pull down assay. The format is cell-based.
Assay [17] deals with Ribonucleoside-diphosphate reductase large subunit (Homo sapiens) (UniProt P23921). The assay is described as follows: Binding affinity to RRM1 in human NCI-H23 cells at 1 uM by mass spectrometry based pull down assay. The format is cell-based.
Assay [18] addresses T1, Mitogen-activated protein kinase kinase kinase 7 (Homo sapiens) (UniProt O43318).
T1 sequence (whole entry): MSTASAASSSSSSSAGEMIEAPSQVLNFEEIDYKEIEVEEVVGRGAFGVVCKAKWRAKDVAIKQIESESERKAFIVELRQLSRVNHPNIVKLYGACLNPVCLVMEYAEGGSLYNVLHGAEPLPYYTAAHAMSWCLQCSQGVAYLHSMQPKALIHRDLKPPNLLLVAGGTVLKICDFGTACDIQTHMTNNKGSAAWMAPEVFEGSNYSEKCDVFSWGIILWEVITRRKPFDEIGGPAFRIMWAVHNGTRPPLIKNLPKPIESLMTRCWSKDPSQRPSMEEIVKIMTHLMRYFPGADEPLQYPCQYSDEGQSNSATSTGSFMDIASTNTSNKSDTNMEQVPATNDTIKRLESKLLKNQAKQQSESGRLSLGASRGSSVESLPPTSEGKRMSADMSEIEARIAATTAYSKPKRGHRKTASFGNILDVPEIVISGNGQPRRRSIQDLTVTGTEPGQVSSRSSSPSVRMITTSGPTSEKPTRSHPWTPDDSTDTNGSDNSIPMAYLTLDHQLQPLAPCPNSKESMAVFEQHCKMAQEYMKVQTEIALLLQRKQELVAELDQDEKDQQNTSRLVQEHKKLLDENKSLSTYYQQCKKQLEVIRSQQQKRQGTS
Nature of the assay: Inhibition of TAK1 in RA patient-derived synovial fibroblasts assessed as inhibition of IL-1alpha-induced cytokine secretion at 3 uM preincubated for 3 hrs followed by IL-1alpha stimulation measured after 18 hrs by sandwich immunoassay. In a few lines: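 Primary RA synovial fibroblasts (donor RA2159) seeded 1000 cells/well and grown ~24 h at 37 °C, 5% CO2. Starved overnight in basal medium, then ~4 h in basal medium with 0.1% BSA. Two adjacent wells pooled per replicate, in biological duplicate. Supernatants diluted 1:3 and run on Luminex 27-plex/21-plex sandwich immunoassays for 48 analytes, with spiked-ligand and mock-supernatant background controls.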

The target in assay [19] is Tyrosine-protein kinase Fer (Homo sapiens) (UniProt P16591). The assay is described as follows: Inhibition of FER in human SKCO1 cells at 1 uM after 4 hrs using biotin labeled TSVAVKTCKEDLPQELK probe by mass-spectrometric analysis relative to control. The format is cell-based.

Chain of Src substrate cortactin (Homo sapiens) (Q14247 whole entry): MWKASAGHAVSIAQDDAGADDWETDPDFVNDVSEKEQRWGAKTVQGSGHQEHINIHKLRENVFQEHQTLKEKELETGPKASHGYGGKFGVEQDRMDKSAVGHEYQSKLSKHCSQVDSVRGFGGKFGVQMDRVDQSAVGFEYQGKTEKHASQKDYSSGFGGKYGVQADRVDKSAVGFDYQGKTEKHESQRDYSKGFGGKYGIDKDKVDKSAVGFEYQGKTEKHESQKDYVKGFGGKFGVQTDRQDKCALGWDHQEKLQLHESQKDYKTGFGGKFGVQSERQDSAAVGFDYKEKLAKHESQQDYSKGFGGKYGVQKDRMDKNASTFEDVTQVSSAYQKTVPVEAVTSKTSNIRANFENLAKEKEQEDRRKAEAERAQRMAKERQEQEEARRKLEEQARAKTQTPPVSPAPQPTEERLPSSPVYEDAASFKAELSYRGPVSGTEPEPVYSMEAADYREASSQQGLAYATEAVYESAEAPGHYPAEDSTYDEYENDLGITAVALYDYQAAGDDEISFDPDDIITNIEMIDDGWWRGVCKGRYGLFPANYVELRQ
Chain of Dual specificity mitogen-activated protein kinase kinase 2 (Homo sapiens) (P36507 whole entry): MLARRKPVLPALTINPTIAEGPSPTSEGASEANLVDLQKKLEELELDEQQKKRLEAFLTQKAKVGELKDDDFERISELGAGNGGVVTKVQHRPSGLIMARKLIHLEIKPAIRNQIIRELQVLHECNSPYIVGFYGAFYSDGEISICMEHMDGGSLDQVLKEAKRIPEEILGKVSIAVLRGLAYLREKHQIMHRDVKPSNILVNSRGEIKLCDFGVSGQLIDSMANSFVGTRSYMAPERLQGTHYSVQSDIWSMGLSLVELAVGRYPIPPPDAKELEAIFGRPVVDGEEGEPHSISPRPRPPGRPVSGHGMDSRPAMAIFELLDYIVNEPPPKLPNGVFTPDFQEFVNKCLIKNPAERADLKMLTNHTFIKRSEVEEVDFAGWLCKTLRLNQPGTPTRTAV
Chain of Thioredoxin (Homo sapiens) (P10599 whole entry): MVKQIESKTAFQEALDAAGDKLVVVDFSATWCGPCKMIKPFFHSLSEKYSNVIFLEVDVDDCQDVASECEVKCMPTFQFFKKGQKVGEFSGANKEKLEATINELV

Turning to `C=CC(=O)Nc1ccccc1Nc1nc(Nc2ccc(N3CCN(CCOCCOCCOCCNC(=O)CCCC[C@@H]4SC[C@@H]5NC(=O)N[C@@H]54)CC3)cc2)ncc1Cl`, the outcome (in assay [1]; in assay [2]; in assay [3]; in assay [4]; in assay [5]; in the assay with NCI-H23) was Active. Besides, the result in assay [6], in assay [7], in assay [8], in assay [9], in [10] and in [11] was Active. The result in assay [12], in assay [13], in [14], in assay [15], in assay [16] and in assay [17] was Active.
With `C=CC(=O)Nc1ccccc1Oc1nc(Nc2cnn(CCOC)c2)ncc1Cl`, the inhibition result in [18] was “Active”.
`C=CC(=O)Nc1ccccc1Nc1nc(Nc2ccc(N3CCN(C)CC3)cc2)ncc1Cl`: the inhibition in assay [19] is -0.2%.
